Values belong to the molecule of their own block, whether it stands above or below them.
How the values were obtained:
EphA4-AS1 = experiment: EphA4 auto-phosphorylation in transfected HEK-293T cells; assay type: cell-based
Pkd1-WT [1] = target: T1, Pkd1-WT (Homo sapiens, UniProt Q15139); conditions: cited from earlier work
EphA4-WT = EphA4-WT (Homo sapiens, UniProt P54764); experiment: EphA4 auto-phosphorylation in transfected HEK-293T cells; assay type: cell-based
308 human kinases [2] = conditions: cited from earlier work; for share of all protein kinases targeted (same metric, more than 80% inhibition): 500 nM
Kif5b-Ret-WT = Kif5b-Ret-WT (Homo sapiens, UniProt P07949+P33176); conditions: cited from earlier work
v-Src-AS1 = experiment: inhibition of tyrosine phosphorylation in stably transfected 3T3 cells; assay type: cell-based, mouse
Src-AS1 (Gly gatekeeper) = Src-AS1 (Gly gatekeeper) (Gallus gallus, UniProt P00523, T338G); experiment: in vitro kinase inhibition, seven-point dose-response; assay type: biochemical
CK1ε = CK1ε (Homo sapiens, UniProt P49674); experiment: in vitro IC50 against PP-sensitive WT kinases; assay type: biochemical; conditions: read-out: IC50 CK1ε; mean ± SEM
CK1ε, sequence (P49674 whole entry): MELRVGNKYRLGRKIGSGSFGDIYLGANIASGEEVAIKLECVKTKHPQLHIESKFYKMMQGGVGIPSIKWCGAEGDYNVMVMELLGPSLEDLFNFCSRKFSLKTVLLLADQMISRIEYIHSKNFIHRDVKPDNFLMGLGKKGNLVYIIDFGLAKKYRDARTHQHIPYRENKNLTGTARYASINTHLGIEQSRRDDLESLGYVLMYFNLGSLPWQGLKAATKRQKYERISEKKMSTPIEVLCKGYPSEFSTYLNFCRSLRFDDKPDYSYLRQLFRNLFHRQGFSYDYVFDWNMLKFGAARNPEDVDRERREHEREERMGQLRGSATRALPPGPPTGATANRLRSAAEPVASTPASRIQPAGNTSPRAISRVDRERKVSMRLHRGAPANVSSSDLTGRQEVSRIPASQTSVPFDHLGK
Procedure, shortened: (§1)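 In vitro kinase inhibition. IC50 derived from a seven-point dose-response of test compound; values reported as mean with standard error of the mean.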

Src-WT = Src-WT (Gallus gallus, UniProt P00523); experiment: in vitro kinase inhibition, seven-point dose-response; assay type: biochemical
Pkd1-AS1 = experiment: Pkd auto-phosphorylation at S916 in transfected HEK-293T cells; assay type: cell-based; conditions: 625nM - 10µM
Procedure, shortened: (§2)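 HEK-293T cells transiently transfected with Pkd1-WT or Pkd1-AS1. Cells treated with test compound across 625nM - 10µM, then assessed for Pkd auto-phosphorylation at S916.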

EphA1 = EphA1 (Homo sapiens, UniProt P21709); experiment: in vitro IC50 against PP-sensitive WT kinases; assay type: biochemical; conditions: read-out: IC50 EphA1; mean ± SEM
EphA1, sequence (P21709 26-976): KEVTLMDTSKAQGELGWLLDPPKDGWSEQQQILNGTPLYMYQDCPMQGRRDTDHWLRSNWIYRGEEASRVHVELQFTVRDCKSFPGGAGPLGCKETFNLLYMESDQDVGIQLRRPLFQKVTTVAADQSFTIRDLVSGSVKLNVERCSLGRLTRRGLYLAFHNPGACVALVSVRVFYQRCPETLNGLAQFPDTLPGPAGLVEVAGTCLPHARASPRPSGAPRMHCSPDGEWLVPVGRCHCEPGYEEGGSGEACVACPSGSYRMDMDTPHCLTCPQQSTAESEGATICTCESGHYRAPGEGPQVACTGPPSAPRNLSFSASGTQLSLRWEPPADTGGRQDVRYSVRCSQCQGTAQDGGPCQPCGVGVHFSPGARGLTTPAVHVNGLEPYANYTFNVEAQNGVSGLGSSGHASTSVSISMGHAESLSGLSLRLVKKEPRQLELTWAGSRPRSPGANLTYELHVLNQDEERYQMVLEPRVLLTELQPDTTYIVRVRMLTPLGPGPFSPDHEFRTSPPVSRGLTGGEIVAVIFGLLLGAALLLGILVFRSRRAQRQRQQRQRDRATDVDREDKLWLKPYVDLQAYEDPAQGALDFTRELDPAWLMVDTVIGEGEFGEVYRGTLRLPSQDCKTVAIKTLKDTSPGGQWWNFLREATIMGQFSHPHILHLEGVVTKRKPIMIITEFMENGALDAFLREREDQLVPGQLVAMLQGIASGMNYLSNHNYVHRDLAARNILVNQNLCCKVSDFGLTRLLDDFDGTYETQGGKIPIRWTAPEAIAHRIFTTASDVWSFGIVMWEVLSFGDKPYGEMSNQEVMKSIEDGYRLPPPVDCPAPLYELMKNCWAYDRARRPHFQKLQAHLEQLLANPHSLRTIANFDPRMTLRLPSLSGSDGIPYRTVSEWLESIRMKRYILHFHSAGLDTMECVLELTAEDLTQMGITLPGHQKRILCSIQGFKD
Procedure, shortened: as §1

Pkd2 = Pkd2 (Homo sapiens, UniProt Q9BZL6); experiment: in vitro IC50 against PP-sensitive WT kinases; assay type: biochemical; conditions: read-out: IC50 Pkd2; mean ± SEM
Pkd2, sequence (Q9BZL6 whole entry): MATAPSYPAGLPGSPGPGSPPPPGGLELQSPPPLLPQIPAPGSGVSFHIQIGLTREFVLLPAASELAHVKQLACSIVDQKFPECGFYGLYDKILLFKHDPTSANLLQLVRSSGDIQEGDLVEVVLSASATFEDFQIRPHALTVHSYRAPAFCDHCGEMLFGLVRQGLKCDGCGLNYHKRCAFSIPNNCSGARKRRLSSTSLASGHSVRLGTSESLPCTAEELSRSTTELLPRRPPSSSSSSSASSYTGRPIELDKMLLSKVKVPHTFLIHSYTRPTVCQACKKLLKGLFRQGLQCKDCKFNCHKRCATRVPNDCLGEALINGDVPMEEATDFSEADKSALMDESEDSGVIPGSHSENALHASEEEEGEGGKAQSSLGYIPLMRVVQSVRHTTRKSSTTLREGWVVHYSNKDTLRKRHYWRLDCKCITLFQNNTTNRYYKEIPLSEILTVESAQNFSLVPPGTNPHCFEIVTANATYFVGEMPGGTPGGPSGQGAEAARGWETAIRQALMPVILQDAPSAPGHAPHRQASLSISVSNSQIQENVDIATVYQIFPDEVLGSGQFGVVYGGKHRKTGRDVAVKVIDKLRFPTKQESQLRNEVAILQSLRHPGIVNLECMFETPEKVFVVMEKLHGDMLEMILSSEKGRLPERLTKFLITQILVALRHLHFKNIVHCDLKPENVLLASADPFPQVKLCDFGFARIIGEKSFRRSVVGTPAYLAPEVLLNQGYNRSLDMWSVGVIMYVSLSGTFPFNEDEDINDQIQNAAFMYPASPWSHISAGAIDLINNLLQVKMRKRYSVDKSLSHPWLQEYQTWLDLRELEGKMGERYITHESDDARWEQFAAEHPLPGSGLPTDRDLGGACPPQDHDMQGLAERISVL
Procedure, shortened: as §1

Ptk6 = Ptk6 (Homo sapiens, UniProt Q13882); experiment: in vitro IC50 against PP-sensitive WT kinases; assay type: biochemical; conditions: read-out: IC50 Ptk6; mean ± SEM
Ptk6, sequence (Q13882 whole entry): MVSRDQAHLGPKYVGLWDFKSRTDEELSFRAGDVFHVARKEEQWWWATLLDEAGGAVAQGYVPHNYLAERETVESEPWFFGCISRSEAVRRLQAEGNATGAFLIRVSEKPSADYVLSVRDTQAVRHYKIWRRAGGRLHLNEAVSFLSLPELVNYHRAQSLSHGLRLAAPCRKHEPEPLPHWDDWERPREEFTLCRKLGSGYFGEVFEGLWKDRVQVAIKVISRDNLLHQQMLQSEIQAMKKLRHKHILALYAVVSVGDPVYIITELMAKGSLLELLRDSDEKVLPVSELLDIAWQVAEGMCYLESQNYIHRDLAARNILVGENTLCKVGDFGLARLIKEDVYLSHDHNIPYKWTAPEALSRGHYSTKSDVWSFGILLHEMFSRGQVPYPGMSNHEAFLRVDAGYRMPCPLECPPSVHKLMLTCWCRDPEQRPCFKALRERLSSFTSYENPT
Procedure, shortened: as §1

Kif5b-Ret-AS2 = Kif5b-Ret-AS2 (Homo sapiens, UniProt P07949+P33176, V804A); experiment: Ret auto-phosphorylation at Y905 in 3T3 mouse cells; assay type: cell-based
Procedure, shortened: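 Mouse 3T3 cells expressing Kif5b-Ret-AS2 or Kif5b-Ret-WT were exposed to test compound at 10µM, 3.3µM and 1.1µM. Read-out was Ret auto-phosphorylation at Y905.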

v-Src-WT = experiment: inhibition of tyrosine phosphorylation in stably transfected 3T3 cells; assay type: cell-based, mouse
CKδ = CKδ (Homo sapiens, UniProt P48730); experiment: in vitro IC50 against PP-sensitive WT kinases; assay type: biochemical; conditions: read-out: IC50 CKδ; mean ± SEM
Procedure, shortened: as §1

Pkd1-AS2 = Pkd1-AS2 inhibition in cells; assay type: cell-based
Pkd1-WT [3] = target: T1, Pkd1-WT; experiment: Pkd auto-phosphorylation at S916 in transfected HEK-293T cells; assay type: cell-based; conditions: 625nM - 10µM
Procedure, shortened: as §2

Ack = Ack (Homo sapiens, UniProt Q07912); experiment: in vitro IC50 against PP-sensitive WT kinases; assay type: biochemical; conditions: read-out: IC50 Ack; mean ± SEM
Procedure, shortened: as §1

Src-AS2 (Ala gatekeeper) = Src-AS2 (Ala gatekeeper) (Gallus gallus, UniProt P00523, T338A); experiment: in vitro kinase inhibition, seven-point dose-response; assay type: biochemical
308 human kinases [4] = experiment: kinase panel inhibition profiling; assay type: biochemical; conditions: 1 µM
Procedure, shortened: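 Single-point profiling of 308 human kinases: fraction of each kinase's activity inhibited by test compound at 1µM.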

Ret = Ret (Homo sapiens, UniProt P07949); experiment: in vitro IC50 against PP-sensitive WT kinases; assay type: biochemical; conditions: read-out: IC50 Ret; mean ± SEM
Ret, sequence (P07949 29-1114): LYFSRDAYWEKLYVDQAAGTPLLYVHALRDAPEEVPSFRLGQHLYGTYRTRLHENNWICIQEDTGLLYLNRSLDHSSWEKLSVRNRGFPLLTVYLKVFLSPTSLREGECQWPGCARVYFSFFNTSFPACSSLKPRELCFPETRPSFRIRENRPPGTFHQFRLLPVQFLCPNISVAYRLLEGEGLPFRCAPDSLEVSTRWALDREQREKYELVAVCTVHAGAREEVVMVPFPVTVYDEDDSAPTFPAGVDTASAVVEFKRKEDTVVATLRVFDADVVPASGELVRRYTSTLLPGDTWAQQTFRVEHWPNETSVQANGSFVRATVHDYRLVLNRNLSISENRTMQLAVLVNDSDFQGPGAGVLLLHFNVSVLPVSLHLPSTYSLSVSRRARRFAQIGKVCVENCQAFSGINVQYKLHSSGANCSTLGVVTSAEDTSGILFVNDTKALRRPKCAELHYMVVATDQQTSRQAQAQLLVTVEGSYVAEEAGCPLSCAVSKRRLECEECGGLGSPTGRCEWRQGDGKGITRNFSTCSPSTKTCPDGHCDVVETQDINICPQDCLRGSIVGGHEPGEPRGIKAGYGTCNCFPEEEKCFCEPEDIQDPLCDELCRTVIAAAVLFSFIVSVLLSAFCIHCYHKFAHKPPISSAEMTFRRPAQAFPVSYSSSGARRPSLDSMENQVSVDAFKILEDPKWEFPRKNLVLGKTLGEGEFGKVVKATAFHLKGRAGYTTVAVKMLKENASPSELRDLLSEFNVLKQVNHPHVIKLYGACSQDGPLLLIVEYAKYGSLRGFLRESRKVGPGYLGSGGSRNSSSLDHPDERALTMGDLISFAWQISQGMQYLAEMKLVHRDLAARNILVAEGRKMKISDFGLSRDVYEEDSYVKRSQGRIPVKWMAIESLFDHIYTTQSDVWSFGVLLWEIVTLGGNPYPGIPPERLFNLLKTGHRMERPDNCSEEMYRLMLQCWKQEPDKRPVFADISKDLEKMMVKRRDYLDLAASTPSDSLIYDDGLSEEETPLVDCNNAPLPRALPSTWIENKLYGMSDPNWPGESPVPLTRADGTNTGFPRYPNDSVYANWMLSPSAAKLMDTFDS
Procedure, shortened: as §1

Pkd1 = Pkd1 (Homo sapiens, UniProt Q15139); experiment: in vitro IC50 against PP-sensitive WT kinases; assay type: biochemical; conditions: read-out: IC50 Pkd1; mean ± SEM
Pkd1, sequence (Q15139 whole entry): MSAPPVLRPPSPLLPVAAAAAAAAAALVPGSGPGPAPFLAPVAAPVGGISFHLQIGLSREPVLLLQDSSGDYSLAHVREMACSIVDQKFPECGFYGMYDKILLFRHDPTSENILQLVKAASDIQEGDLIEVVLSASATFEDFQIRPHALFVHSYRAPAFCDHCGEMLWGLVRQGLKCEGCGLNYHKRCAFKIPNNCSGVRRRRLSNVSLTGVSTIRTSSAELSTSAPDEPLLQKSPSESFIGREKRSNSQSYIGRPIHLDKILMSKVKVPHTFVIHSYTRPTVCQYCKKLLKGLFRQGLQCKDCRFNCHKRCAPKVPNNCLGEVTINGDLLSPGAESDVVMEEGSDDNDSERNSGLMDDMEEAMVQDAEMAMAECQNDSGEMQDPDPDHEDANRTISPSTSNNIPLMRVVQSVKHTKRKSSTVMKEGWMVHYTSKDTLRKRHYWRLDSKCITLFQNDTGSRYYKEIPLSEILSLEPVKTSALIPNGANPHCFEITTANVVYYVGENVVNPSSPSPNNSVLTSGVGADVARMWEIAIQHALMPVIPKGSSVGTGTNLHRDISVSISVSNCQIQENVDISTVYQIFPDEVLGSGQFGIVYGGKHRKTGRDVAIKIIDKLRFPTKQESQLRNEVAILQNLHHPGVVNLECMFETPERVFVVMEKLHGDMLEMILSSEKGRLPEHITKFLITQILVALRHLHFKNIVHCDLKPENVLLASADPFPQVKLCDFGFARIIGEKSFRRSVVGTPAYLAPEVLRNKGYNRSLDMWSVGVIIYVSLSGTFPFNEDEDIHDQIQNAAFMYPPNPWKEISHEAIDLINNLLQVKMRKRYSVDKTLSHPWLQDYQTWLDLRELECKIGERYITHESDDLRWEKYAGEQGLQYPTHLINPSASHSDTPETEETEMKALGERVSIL
Procedure, shortened: as §1

[5] = N12-butylamine derivative of the C7-iso-butyl staralog

T1 sequence (Q15139 whole entry): as above

Structure (SMILES): CC(C)(C)n1nc(-c2cccc3ccccc23)c2c(N)ncnc21 [Star 1NA-PP1, 1NA-PP1]
- inhibition of EphA4-AS1 allele (EphA4-AS1; at ≥2.5µM): greater than 90%
- inhibition of Pkd1 WT kinase (in words) (Pkd1-WT [1]): weakly inhibited at higher drug concentrations
- concentrations at which EphA4-WT activity is inhibited (EphA4-WT): ≥ 2.5 µM
- share of kinases inhibited by more than 80% (308 human kinases [2]): 4.5%
- inhibition of Ret WT kinase (in words) (Kif5b-Ret-WT): weakly inhibited at higher drug concentrations

Structure (SMILES): CC(C)(C)n1nc(Cc2cccc3ccccc23)c2c(N)ncnc21 [Star 1NM-PP1, 1NM-PP1]
- share of kinases inhibited by more than 80% (308 human kinases [2]): 1.2%

- activity/potency towards Src-AS1 (in words) (Src-AS1 (Gly gatekeeper)): most potent
Structure (SMILES): CC(C)C[C@@H]1NC(=O)c2c1c1c3ccccc3[nH]c1c1[nH]c3ccccc3c21 [Star 1]
- concentration giving robust inhibition of v-Src-AS1 mediated phosphorylation (v-Src-AS1): below 1 µM
- relative potency against v-Src-AS1 in cells (in words) (v-Src-AS1): weakest

Structure (SMILES): Cc1cccc(Cc2nn(C(C)(C)C)c3ncnc(N)c23)c1 [Star 3MB-PP1, 3MB-PP1]
- share of kinases inhibited by more than 80% (308 human kinases [2]): 1.2%

- IC50 (CK1ε): > 5 µM
- IC50 (Src-WT; read-out: IC50 toward Src-WT): > 5 µM
- IC50 (EphA1): > 5 µM
- IC50 (Pkd2): > 5 µM
- IC50 (Ptk6): > 5 µM
- inhibition of Ret-AS2 autophosphorylation (in words) (Kif5b-Ret-AS2): capable of inhibiting
- IC50 (CKδ): > 5 µM
- effect on Pkd1-WT activity (in words) (Pkd1-WT [3]): do not affect Pkd1-WT activity
- IC50 (Ack): 1.3 µM
- improvement in potency toward Src-AS2 (Src-AS2 (Ala gatekeeper); [5]): ~ ten-fold
- highest inhibition of any single kinase in the panel (308 human kinases [4]): ≤ 80%
- IC50 (Ret): > 5 µM
- improvement in potency toward Src-AS1 (Src-AS1 (Gly gatekeeper); [5]): ~ ten-fold
- IC50 (Pkd1): 3.3 µM
Structure (SMILES): CC(C)C[C@@H]1NC(=O)c2c1c1c3ccccc3n(CCCCN)c1c1[nH]c3ccccc3c21 [Star 12]
- concentration giving robust inhibition of v-Src-AS1 mediated phosphorylation (v-Src-AS1): below 1 µM
- relative potency against v-Src-AS1 in cells (in words) (v-Src-AS1): most potent inhibitor
- activity towards Pkd1-AS1 (in words) (Pkd1-AS1): potent Pkd-AS1 inhibitors
- activity towards EphA4-AS1 (in words) (EphA4-AS1): exhibited activity
- effect on v-Src-WT-mediated phosphorylation (in words) (v-Src-WT): little effect
- activity towards Pkd1-AS2 (in words) (Pkd1-AS2): did not show activity

Structure (SMILES): COC(=O)[C@@]1(O)C[C@H]2O[C@]1(C)n1c3ccccc3c3c4c(c5c6ccccc6n2c5c31)C(=O)NC4 [Star K252a, K252a]
- share of all protein kinases targeted (same metric, more than 80% inhibition) (308 human kinases [2]): 49%

Structure (SMILES): O=C1NCc2c1c1c3ccccc3[nH]c1c1[nH]c3ccccc3c21 [Star K252c, K252c, reference compound]
- activity towards Src-WT (in words) (Src-WT): complete loss of activity
- activity towards Src-AS2 (in words) (Src-AS2 (Ala gatekeeper)): complete loss of activity
- activity/potency towards Src-AS1 (in words) (Src-AS1 (Gly gatekeeper)): complete loss of activity

Structure (SMILES): CN[C@@H]1C[C@H]2O[C@@](C)([C@@H]1OC)n1c3ccccc3c3c4c(c5c6ccccc6n2c5c31)C(=O)NC4 [staurosporine]
- share of all protein kinases targeted (same metric, more than 80% inhibition) (308 human kinases [2]): 72%
- share of protein kinases potently targeted (308 human kinases [2]): ~ 80%

— publication PMC3938282 (Journal of the American Chemical Society, 2013)
